Test results taken from ChEMBL document CHEMBL2417539, “1-substituted (Dibenzo[b,d]thiophen-4-yl)-2-morpholino-4H-chromen-4-ones endowed with dual DNA-PK/PI3-K inhibitory activity” (J Med Chem, 2013).
≈ marks a conversion by molar mass, not a printed value.

How the values were obtained:
[1] = target: Voltage-gated inwardly rectifying potassium channel KCNH2 (Homo sapiens, UniProt Q12809); experiment: Inhibition of human ERG expressed in cisapride treated CHO cells by Ion Works assay
[2] = target: Phosphatidylinositol 4,5-bisphosphate 3-kinase catalytic subunit gamma isoform (Homo sapiens, UniProt P48736); experiment: Inhibition of PI-3K gamma (unknown origin)
Phosphatidylinositol 4,5-bisphosphate 3-kinase catalytic subunit gamma isoform, sequence (P48736 whole entry, canonical isoform): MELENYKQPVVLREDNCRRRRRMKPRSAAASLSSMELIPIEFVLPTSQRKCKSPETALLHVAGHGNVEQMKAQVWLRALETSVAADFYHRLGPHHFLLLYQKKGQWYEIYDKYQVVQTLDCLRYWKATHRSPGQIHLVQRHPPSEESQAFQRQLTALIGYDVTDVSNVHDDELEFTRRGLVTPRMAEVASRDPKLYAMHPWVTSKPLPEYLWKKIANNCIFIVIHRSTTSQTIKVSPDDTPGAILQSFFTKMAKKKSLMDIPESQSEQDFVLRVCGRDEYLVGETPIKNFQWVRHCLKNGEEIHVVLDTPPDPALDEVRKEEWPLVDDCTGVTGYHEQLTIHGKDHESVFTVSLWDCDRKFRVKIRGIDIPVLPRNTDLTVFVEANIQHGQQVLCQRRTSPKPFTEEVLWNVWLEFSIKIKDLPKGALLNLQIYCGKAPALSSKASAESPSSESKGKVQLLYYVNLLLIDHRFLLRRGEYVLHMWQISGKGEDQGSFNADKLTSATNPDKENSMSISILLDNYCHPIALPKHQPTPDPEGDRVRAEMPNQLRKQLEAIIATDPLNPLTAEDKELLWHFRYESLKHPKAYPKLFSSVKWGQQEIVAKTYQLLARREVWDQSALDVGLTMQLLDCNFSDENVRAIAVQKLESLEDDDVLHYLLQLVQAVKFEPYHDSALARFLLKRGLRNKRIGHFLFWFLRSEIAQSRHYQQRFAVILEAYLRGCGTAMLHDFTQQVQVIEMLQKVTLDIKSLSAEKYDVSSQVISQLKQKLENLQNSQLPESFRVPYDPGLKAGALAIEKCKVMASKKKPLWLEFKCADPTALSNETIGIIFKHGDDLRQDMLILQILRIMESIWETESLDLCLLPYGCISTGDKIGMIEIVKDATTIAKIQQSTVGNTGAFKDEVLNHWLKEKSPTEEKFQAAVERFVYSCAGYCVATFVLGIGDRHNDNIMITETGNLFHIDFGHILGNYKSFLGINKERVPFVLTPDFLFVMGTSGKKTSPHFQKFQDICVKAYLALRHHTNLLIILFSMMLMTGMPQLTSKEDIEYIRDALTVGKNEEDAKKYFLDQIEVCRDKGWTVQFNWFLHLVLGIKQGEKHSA

[3] = target: Serine/threonine-protein kinase mTOR (Homo sapiens, UniProt P42345); experiment: Inhibition of mTOR (unknown origin)
[4] = target: T1, DNA-dependent protein kinase catalytic subunit (Homo sapiens, UniProt P78527); experiment: Inhibition of DNA-PK (unknown origin)
[5] = Fraction unbound in human Plasma; assay type: ADME, cell-free
[6] = target: T1, DNA-dependent protein kinase catalytic subunit; experiment: Inhibition of DNA-PK autophosphorylation at S2056 in human HeLa cells; assay type: cell-based
[7] = target: Serine-protein kinase ATM (Homo sapiens, UniProt Q13315); experiment: Inhibition of ATM (unknown origin)
[8] = target: Phosphatidylinositol 4,5-bisphosphate 3-kinase catalytic subunit beta isoform (Homo sapiens, UniProt P42338); experiment: Inhibition of PI-3K beta (unknown origin)
[9] = target: Serine/threonine-protein kinase ATR (Homo sapiens, UniProt Q13535); experiment: Inhibition of ATR (unknown origin)
[10] = target: T1, DNA-dependent protein kinase catalytic subunit; experiment: Inhibition of human DNA-PK using GST-tagged p53N66 as substrate after 1 hr by ELISA-based chemiluminiscence assay
HeLa [11] = experiment: Antiproliferative activity against human HeLa cells assessed as cell survival ratio at 0.5 uM treated 1 hr before 2Gy ionizing radiation measured after 6 to 8 days by DMR clonogenic assay; assay type: functional
Outline: (§1)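 HeLa cells seeded in 6-well dishes, incubated overnight at 37 °C/5% CO2, pre-treated 1 h with vehicle or inhibitor (0.1 or 0.5 μM), then given 2 Gy X-ray IR and held overnight. Medium then replaced without compound and culture continued 6-8 days. Colonies Giemsa-stained and counted automatically. DMR = % survival (vehicle, 2 Gy) / % survival (compound, 2 Gy).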

[12] = Lipophilicity, log D of the compound; assay type: physicochemical; conditions: octanol/water
[13] = Aqueous solubility of the compound at pH 7.4; assay type: physicochemical; conditions: buffer
HeLa [14] = experiment: Antiproliferative activity against human HeLa cells assessed as cell survival ratio at 0.1 uM treated 1 hr before 2Gy ionizing radiation measured after 6 to 8 days by DMR clonogenic assay; assay type: functional; outline: as §1
[15] = target: T2, Phosphatidylinositol 4,5-bisphosphate 3-kinase catalytic subunit delta isoform (Homo sapiens, UniProt O00329); experiment: Inhibition of PI-3K delta (unknown origin)
T2 sequence (O00329 whole entry): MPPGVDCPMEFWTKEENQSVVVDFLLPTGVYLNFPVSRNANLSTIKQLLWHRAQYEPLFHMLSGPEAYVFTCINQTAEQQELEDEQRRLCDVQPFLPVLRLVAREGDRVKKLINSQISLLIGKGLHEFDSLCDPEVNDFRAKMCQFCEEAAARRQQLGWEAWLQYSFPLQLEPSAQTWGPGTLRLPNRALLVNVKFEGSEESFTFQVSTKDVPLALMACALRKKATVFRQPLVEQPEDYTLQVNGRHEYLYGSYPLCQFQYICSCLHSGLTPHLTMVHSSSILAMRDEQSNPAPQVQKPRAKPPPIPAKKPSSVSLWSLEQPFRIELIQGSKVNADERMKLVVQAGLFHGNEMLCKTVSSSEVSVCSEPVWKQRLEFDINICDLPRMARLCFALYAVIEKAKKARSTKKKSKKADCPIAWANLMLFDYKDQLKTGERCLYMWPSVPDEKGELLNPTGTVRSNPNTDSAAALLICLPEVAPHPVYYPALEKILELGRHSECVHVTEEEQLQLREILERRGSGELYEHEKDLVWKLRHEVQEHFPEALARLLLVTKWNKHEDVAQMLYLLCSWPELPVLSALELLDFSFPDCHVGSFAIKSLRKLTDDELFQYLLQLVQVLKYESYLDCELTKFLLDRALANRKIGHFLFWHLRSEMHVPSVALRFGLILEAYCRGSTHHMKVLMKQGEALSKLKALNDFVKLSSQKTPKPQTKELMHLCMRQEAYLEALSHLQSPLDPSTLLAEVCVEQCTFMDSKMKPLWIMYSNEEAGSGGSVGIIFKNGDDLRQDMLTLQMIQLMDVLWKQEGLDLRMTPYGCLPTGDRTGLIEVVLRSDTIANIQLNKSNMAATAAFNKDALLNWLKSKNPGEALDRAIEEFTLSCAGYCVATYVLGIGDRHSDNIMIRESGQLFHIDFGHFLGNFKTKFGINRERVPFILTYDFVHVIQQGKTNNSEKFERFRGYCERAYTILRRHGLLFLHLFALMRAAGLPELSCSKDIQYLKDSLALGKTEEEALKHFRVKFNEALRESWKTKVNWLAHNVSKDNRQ

Cytochrome P450 2C9 = Cytochrome P450 2C9 (Homo sapiens, UniProt P11712); experiment: Inhibition of CYP2C9 (unknown origin); assay type: ADME
Cytochrome P450 2C9, sequence (P11712 whole entry): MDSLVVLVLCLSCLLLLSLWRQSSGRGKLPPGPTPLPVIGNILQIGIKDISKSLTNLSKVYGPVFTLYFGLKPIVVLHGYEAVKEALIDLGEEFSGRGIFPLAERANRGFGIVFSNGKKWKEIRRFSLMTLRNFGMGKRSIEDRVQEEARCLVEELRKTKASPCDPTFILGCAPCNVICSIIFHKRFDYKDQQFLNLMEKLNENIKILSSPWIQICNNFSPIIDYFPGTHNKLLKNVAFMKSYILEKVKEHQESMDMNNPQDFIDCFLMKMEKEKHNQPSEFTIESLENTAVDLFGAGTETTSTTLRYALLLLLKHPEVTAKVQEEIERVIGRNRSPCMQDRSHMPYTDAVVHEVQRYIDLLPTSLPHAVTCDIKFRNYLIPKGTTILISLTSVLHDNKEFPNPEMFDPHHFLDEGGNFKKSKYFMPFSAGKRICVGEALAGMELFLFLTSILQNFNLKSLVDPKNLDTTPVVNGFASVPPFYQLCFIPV

Cytochrome P450 2D6 = Cytochrome P450 2D6 (Homo sapiens, UniProt P10635); experiment: Inhibition of CYP2D6 (unknown origin); assay type: ADME
Cytochrome P450 2D6, sequence (P10635 whole entry): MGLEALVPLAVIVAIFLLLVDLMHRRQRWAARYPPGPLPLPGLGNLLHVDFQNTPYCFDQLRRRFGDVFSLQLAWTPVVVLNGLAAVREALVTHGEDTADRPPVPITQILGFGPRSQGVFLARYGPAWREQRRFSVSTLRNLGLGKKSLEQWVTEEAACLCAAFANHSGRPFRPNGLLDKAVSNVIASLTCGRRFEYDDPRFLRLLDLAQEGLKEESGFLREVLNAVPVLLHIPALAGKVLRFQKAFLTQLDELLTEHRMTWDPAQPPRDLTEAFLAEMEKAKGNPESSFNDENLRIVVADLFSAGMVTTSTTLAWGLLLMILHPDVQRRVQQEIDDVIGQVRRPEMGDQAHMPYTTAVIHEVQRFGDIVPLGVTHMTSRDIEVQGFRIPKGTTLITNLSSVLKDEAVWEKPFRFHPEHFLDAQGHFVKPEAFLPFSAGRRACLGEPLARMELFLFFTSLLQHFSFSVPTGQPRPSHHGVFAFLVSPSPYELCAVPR

Cytochrome P450 3A4 = Cytochrome P450 3A4 (Homo sapiens, UniProt P08684); experiment: Inhibition of CYP3A4 (unknown origin); assay type: ADME
Cytochrome P450 3A4, sequence (P08684 whole entry): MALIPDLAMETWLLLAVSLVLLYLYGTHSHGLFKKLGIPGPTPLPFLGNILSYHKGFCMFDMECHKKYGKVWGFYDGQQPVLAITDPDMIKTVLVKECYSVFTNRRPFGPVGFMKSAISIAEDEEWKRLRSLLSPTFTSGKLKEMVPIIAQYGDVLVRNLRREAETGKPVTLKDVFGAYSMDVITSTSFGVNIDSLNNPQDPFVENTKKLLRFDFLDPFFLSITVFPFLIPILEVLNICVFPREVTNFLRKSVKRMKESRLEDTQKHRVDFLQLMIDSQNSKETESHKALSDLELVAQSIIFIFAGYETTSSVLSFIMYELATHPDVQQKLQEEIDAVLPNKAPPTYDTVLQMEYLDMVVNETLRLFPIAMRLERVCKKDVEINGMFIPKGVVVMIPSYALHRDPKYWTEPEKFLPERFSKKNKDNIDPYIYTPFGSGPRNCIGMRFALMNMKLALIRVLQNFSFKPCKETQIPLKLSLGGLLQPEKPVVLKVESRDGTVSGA

Cytochrome P450 2C19 = Cytochrome P450 2C19 (Homo sapiens, UniProt P33261); experiment: Inhibition of CYP2C19 (unknown origin); assay type: ADME
Cytochrome P450 2C19, sequence (P33261 whole entry): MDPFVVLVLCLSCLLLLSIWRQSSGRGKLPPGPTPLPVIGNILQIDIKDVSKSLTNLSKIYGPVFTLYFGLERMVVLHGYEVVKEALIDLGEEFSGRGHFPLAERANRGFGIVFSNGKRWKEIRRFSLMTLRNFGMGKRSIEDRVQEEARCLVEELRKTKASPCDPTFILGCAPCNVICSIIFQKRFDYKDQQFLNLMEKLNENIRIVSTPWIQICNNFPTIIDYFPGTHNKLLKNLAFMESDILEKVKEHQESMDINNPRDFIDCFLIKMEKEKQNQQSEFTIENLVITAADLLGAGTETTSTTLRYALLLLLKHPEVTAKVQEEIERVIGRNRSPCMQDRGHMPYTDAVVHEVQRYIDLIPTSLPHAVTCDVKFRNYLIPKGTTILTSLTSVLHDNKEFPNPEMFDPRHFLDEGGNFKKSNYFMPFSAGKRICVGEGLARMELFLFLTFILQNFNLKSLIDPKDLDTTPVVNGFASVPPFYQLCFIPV

Cytochrome P450 1A2 = target: T3, Cytochrome P450 1A2 (Homo sapiens, UniProt P05177); experiment: Inhibition of CYP1A2 (unknown origin); assay type: ADME
T3 sequence (P05177 whole entry): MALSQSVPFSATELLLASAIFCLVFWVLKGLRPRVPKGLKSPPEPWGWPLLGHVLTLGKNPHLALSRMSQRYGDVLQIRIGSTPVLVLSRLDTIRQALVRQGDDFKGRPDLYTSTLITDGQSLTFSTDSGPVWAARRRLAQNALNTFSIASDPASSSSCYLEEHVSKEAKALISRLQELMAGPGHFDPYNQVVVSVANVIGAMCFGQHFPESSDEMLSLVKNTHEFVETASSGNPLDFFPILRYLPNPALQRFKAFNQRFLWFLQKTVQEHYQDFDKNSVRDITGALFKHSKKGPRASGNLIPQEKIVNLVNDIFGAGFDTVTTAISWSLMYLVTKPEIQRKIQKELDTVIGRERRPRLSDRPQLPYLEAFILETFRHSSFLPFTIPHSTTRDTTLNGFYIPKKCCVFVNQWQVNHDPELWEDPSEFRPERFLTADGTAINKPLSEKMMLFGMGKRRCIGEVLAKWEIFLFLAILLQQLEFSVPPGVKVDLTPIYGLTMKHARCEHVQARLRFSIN

[16] = target: Aurora kinase B (Homo sapiens) (UniProt Q96GD4); experiment: Inhibition of Aurora kinase B (unknown origin); conditions: concentration not given here
Aurora kinase B (Homo sapiens), sequence (Q96GD4 whole entry): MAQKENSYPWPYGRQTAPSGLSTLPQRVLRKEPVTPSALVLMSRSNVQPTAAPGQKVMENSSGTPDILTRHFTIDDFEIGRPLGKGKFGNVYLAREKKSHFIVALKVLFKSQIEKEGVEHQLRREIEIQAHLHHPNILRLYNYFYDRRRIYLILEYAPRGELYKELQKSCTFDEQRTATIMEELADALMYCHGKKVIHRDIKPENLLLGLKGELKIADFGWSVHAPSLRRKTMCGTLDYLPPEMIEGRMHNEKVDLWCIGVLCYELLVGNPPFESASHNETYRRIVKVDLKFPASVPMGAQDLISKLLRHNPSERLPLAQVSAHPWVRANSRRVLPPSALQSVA

HeLa [17] = experiment: Antiproliferative activity against human HeLa cells assessed as cell viability after 6 to 8 days by DMR clonogenic assay; assay type: cell-based
[18] = target: Phosphatidylinositol 4,5-bisphosphate 3-kinase catalytic subunit alpha isoform (Homo sapiens, UniProt P42336); experiment: Inhibition of PI-3K alpha (unknown origin)

Voltage-gated inwardly rectifying potassium channel KCNH2, sequence (Q12809 whole entry, canonical isoform): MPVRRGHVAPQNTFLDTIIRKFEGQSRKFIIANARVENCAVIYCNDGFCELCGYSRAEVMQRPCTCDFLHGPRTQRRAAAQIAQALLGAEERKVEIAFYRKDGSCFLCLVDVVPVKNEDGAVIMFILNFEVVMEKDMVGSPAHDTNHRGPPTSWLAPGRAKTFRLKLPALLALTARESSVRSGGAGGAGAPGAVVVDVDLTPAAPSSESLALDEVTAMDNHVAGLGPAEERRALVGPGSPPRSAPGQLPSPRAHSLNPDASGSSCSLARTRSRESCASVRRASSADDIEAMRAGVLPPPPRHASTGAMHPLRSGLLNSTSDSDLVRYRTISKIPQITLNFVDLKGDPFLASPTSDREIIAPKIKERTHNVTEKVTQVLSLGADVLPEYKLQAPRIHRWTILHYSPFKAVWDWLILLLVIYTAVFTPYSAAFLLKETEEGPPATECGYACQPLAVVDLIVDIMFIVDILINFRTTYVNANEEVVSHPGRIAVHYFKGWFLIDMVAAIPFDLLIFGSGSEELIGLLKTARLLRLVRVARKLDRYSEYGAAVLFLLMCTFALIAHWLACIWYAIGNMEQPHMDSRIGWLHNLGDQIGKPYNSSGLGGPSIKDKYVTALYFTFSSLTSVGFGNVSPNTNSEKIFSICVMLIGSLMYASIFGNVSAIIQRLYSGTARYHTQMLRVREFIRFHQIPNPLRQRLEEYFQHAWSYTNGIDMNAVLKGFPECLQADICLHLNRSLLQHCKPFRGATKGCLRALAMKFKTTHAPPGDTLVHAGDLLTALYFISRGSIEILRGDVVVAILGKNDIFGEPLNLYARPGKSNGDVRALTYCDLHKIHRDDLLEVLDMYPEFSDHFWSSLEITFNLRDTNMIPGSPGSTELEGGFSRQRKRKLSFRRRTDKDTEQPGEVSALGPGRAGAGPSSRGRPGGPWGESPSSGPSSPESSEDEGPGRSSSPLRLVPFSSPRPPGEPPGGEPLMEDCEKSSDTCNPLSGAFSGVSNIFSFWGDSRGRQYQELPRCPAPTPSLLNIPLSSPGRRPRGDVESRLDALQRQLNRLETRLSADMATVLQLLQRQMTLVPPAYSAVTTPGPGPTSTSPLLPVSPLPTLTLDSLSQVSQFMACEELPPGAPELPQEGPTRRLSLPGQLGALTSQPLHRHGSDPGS

Row | Compound | IC50 [1] | IC50 [2] | IC50 [3] | fraction unbound [5] | EC50 [6] | IC50 [7] | IC50 [8] | IC50 [9] | IC50 [10] | Ratio (HeLa [11]) | logD [12] | solubility [13] | Ratio (HeLa [14]) | IC50 [15] | IC50 (Cytochrome P450 2C9) | IC50 (Cytochrome P450 2D6) | IC50 (Cytochrome P450 3A4) | IC50 (Cytochrome P450 2C19) | IC50 (Cytochrome P450 1A2) | also measured
1 | O=c1cc(N2CCOCC2)oc2c(-c3cccc4c3sc3ccccc34)cccc12 | 14 µM | 220 nM | 2.4 µM | 0.0004 | 212 nM | > 10 µM | 16 nM | > 10 µM | 42 nM | 2.8 | > 4.3 | < 0.2 µM | 2.2 | 30 nM | – | – | – | – | – | IC50 [4]: 40 nM
2 | CN1CCN(CC(=O)Nc2ccc(-c3cccc4c(=O)cc(N5CCOCC5)oc34)c3sc4ccccc4c23)CC1 | > 10 µM | – | – | 0.036 | 426 nM | – | – | – | 12 nM | 7.4 | 3 | 5 µM (≈ 2.84 µg/mL) | 2.4 | – | > 10 µM | > 10 µM | > 10 µM | > 10 µM | > 10 µM | –
3 | CCN1CCN(CC(=O)Nc2ccc(-c3cccc4c(=O)cc(N5CCOCC5)oc34)c3sc4ccccc4c23)CC1 | – | 590 nM | 10 µM | 0.036 | 136 nM | > 10 µM | 0.5 nM | > 10 µM | – | – | 3.05 | 161 µM (≈ 93.8 µg/mL) | – | < 0.1 nM | > 10 µM | > 10 µM | > 10 µM | > 10 µM | > 10 µM | inhibition [16]: 44%; IC50 (HeLa [17]): > 25 µM; IC50 [18]: 4 nM
4 | O=C(CN1CCN(CCO)CC1)Nc1ccc(-c2cccc3c(=O)cc(N4CCOCC4)oc23)c2sc3ccccc3c12 | > 30 µM | – | – | 0.098 | 109 nM | – | – | – | 5 nM | 8.4 | 2.7 | 154 µM (≈ 92.2 µg/mL) | 2 | – | > 10 µM | > 10 µM | > 10 µM | > 10 µM | > 10 µM | –
